Test system: HEK-293T
Experiment: Multiplex assay against HEK293T
Type: toxicity, cell-based
Settings: human
How it was run: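 Four dyes were applied at seeding to live cells: Hoechst33342, BioTracker Green Microtubule Cytoskeleton Dye, MitoTracker Red and Annexin V Alexa Fluor 680. Imaging after compound addition used a CQ1 microscope at 37°C and 5% CO2. CellPathfinder machine-learning gating then sorted cells into Hoechst high-intensity objects or normal cells, normal cells into healthy, pyknosed or fragmented nuclei, and pyknosed cells into mitotic or apoptotic, with tubulin, mitochondrial-mass and membrane-permeability phenotypes given as per cents of healthy-nucleus cells.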

[1] = 12 h, 1 µM, compound concentration 1 uM, replicate 1
[2] = 12 h, 1 µM, compound concentration 1 uM, replicate 2
[3] = 12 h, 10 µM, compound concentration 10 uM, replicate 1
[4] = 12 h, 10 µM, compound concentration 10 uM, replicate 2
[5] = 24 h, 1 µM, compound concentration 1 uM, replicate 1
[6] = 24 h, 1 µM, compound concentration 1 uM, replicate 2
[7] = 24 h, 10 µM, compound concentration 10 uM, replicate 1
[8] = 24 h, 10 µM, compound concentration 10 uM, replicate 2
[9] = 48 h, 1 µM, compound concentration 1 uM, replicate 1
[10] = 48 h, 1 µM, compound concentration 1 uM, replicate 2
[11] = 48 h, 10 µM, compound concentration 10 uM, replicate 1
[12] = 48 h, 10 µM, compound concentration 10 uM, replicate 2

Q: Which “Population Apoptotic (%)” value [1] does the source give for `CN(C)C(=O)Cn1cc(-c2ccc(-c3cncc4ccccc34)cc2)cn1` here?
A: 52%

Q: And the “Population Fragmented Nuclei (%)” value [1]?
A: 5%

Q: And the “Population Healthy Nuclei (%)” value [1]?
A: 81%

Q: And the “Population Hoechst High Intensity Objects (%)” value [1]?
A: 7%

Q: What about the “Population Membrane Permeable-Phenotype (%)” value [1] of the same compound?
A: 0%

Q: What about the “Population Mitochondria Different-Phenotype (%)” value [1] of the same compound?
A: 50%

Q: And the “Population Mitotic Cells (%)” value [1]?
A: 47%

Q: And the “Population Normal (%)” value [1]?
A: 92%

Q: What about the “Population Pyknosed Nuclei (%)” value [1] of the same compound?
A: 12%

Q: And the “Population Tubulin-Different-Phenotype (%)” value [1]?
A: 35%

Q: And the “Total Cell Count” value [1]?
A: 411

Q: And the “Population Apoptotic (%)” value [2]?
A: 40%

Q: And the “Population Fragmented Nuclei (%)” value [2]?
A: 4%

Q: What about the “Population Healthy Nuclei (%)” value [2] of the same compound?
A: 80%

Q: What about the “Population Hoechst High Intensity Objects (%)” value [2] of the same compound?
A: 2%

Q: And the “Population Mitochondria Different-Phenotype (%)” value [2]?
A: 58%

Q: And the “Population Mitotic Cells (%)” value [2]?
A: 59%

Q: What about the “Population Normal (%)” value [2] of the same compound?
A: 97%

Q: And the “Population Pyknosed Nuclei (%)” value [2]?
A: 14%

Q: What about the “Population Tubulin-Different-Phenotype (%)” value [2] of the same compound?
A: 23%

Q: What about the “Total Cell Count” value [2] of the same compound?
A: 337

Q: And the “Population Apoptotic (%)” value [3]?
A: 48%

Q: And the “Population Fragmented Nuclei (%)” value [3]?
A: 8%

Q: What about the “Population Healthy Nuclei (%)” value [3] of the same compound?
A: 73%

Q: And the “Population Hoechst High Intensity Objects (%)” value [3]?
A: 6%

Q: What about the “Population Membrane Permeable-Phenotype (%)” value [3] of the same compound?
A: 0%

Q: And the “Population Mitochondria Different-Phenotype (%)” value [3]?
A: 65%

Q: And the “Population Mitotic Cells (%)” value [3]?
A: 51%

Q: And the “Population Normal (%)” value [3]?
A: 93%

Q: What about the “Population Pyknosed Nuclei (%)” value [3] of the same compound?
A: 17%

Q: And the “Population Tubulin-Different-Phenotype (%)” value [3]?
A: 47%

Q: And the “Total Cell Count” value [3]?
A: 264

Q: And the “Population Apoptotic (%)” value [4]?
A: 69%

Q: What about the “Population Healthy Nuclei (%)” value [4] of the same compound?
A: 76%

Q: And the “Population Hoechst High Intensity Objects (%)” value [4]?
A: 19%

Q: And the “Population Mitochondria Different-Phenotype (%)” value [4]?
A: 69%

Q: What about the “Population Mitotic Cells (%)” value [4] of the same compound?
A: 30%

Q: What about the “Population Normal (%)” value [4] of the same compound?
A: 80%

Q: What about the “Population Pyknosed Nuclei (%)” value [4] of the same compound?
A: 15%

Q: What about the “Population Tubulin-Different-Phenotype (%)” value [4] of the same compound?
A: 43%

Q: And the “Total Cell Count” value [4]?
A: 321

Q: What about the “Population Apoptotic (%)” value [5] of the same compound?
A: 47%

Q: And the “Population Fragmented Nuclei (%)” value [5]?
A: 10%

Q: And the “Population Healthy Nuclei (%)” value [5]?
A: 79%

Q: What about the “Population Hoechst High Intensity Objects (%)” value [5] of the same compound?
A: 6%

Q: And the “Population Membrane Permeable-Phenotype (%)” value [5]?
A: 0%

Q: What about the “Population Mitochondria Different-Phenotype (%)” value [5] of the same compound?
A: 38%

Q: And the “Population Mitotic Cells (%)” value [5]?
A: 52%

Q: What about the “Population Normal (%)” value [5] of the same compound?
A: 93%

Q: What about the “Population Pyknosed Nuclei (%)” value [5] of the same compound?
A: 10%

Q: And the “Population Tubulin-Different-Phenotype (%)” value [5]?
A: 24%

Q: And the “Total Cell Count” value [5]?
A: 498

Q: What about the “Population Apoptotic (%)” value [6] of the same compound?
A: 40%

Q: And the “Population Fragmented Nuclei (%)” value [6]?
A: 6%

Q: And the “Population Healthy Nuclei (%)” value [6]?
A: 82%

Q: And the “Population Hoechst High Intensity Objects (%)” value [6]?
A: 7%

Q: What about the “Population Mitochondria Different-Phenotype (%)” value [6] of the same compound?
A: 45%

Q: And the “Population Mitotic Cells (%)” value [6]?
A: 60%

Q: And the “Population Normal (%)” value [6]?
A: 92%

Q: And the “Population Tubulin-Different-Phenotype (%)” value [6]?
A: 23%

Q: What about the “Total Cell Count” value [6] of the same compound?
A: 355

Q: What about the “Population Apoptotic (%)” value [7] of the same compound?
A: 48%

Q: What about the “Population Fragmented Nuclei (%)” value [7] of the same compound?
A: 9%

Q: And the “Population Healthy Nuclei (%)” value [7]?
A: 75%

Q: What about the “Population Hoechst High Intensity Objects (%)” value [7] of the same compound?
A: 6%

Q: And the “Population Membrane Permeable-Phenotype (%)” value [7]?
A: 0%

Q: What about the “Population Mitochondria Different-Phenotype (%)” value [7] of the same compound?
A: 65%

Q: And the “Population Mitotic Cells (%)” value [7]?
A: 51%

Q: And the “Population Normal (%)” value [7]?
A: 93%

Q: What about the “Population Pyknosed Nuclei (%)” value [7] of the same compound?
A: 14%

Q: What about the “Population Tubulin-Different-Phenotype (%)” value [7] of the same compound?
A: 44%

Q: And the “Total Cell Count” value [7]?
A: 283

Q: And the “Population Apoptotic (%)” value [8]?
A: 45%

Q: What about the “Population Fragmented Nuclei (%)” value [8] of the same compound?
A: 10%

Q: What about the “Population Hoechst High Intensity Objects (%)” value [8] of the same compound?
A: 14%

Q: What about the “Population Mitochondria Different-Phenotype (%)” value [8] of the same compound?
A: 53%

Q: And the “Population Mitotic Cells (%)” value [8]?
A: 54%

Q: What about the “Population Normal (%)” value [8] of the same compound?
A: 85%

Q: What about the “Population Pyknosed Nuclei (%)” value [8] of the same compound?
A: 13%

Q: What about the “Population Tubulin-Different-Phenotype (%)” value [8] of the same compound?
A: 30%

Q: What about the “Total Cell Count” value [8] of the same compound?
A: 362

Q: And the “Population Apoptotic (%)” value [9]?
A: 35%

Q: And the “Population Fragmented Nuclei (%)” value [9]?
A: 19%

Q: What about the “Population Healthy Nuclei (%)” value [9] of the same compound?
A: 74%

Q: What about the “Population Hoechst High Intensity Objects (%)” value [9] of the same compound?
A: 8%

Q: And the “Population Membrane Permeable-Phenotype (%)” value [9]?
A: 1%

Q: And the “Population Mitochondria Different-Phenotype (%)” value [9]?
A: 40%

Q: And the “Population Mitotic Cells (%)” value [9]?
A: 64%

Q: And the “Population Normal (%)” value [9]?
A: 91%

Q: And the “Population Pyknosed Nuclei (%)” value [9]?
A: 6%

Q: What about the “Population Tubulin-Different-Phenotype (%)” value [9] of the same compound?
A: 25%

Q: What about the “Total Cell Count” value [9] of the same compound?
A: 554

Q: What about the “Population Apoptotic (%)” value [10] of the same compound?
A: 60%

Q: And the “Population Fragmented Nuclei (%)” value [10]?
A: 11%

Q: And the “Population Healthy Nuclei (%)” value [10]?
A: 82%

Q: And the “Population Hoechst High Intensity Objects (%)” value [10]?
A: 5%

Q: And the “Population Membrane Permeable-Phenotype (%)” value [10]?
A: 0%

Q: And the “Population Mitochondria Different-Phenotype (%)” value [10]?
A: 32%

Q: And the “Population Mitotic Cells (%)” value [10]?
A: 39%

Q: And the “Population Normal (%)” value [10]?
A: 94%

Q: And the “Population Pyknosed Nuclei (%)” value [10]?
A: 5%

Q: What about the “Population Tubulin-Different-Phenotype (%)” value [10] of the same compound?
A: 17%

Q: And the “Total Cell Count” value [10]?
A: 430

Q: What about the “Population Apoptotic (%)” value [11] of the same compound?
A: 66%

Q: What about the “Population Fragmented Nuclei (%)” value [11] of the same compound?
A: 23%

Q: What about the “Population Healthy Nuclei (%)” value [11] of the same compound?
A: 63%

Q: And the “Population Hoechst High Intensity Objects (%)” value [11]?
A: 11%

Q: What about the “Population Membrane Permeable-Phenotype (%)” value [11] of the same compound?
A: 0%

Q: What about the “Population Mitochondria Different-Phenotype (%)” value [11] of the same compound?
A: 56%

Q: And the “Population Mitotic Cells (%)” value [11]?
A: 33%

Q: What about the “Population Normal (%)” value [11] of the same compound?
A: 88%

Q: What about the “Population Pyknosed Nuclei (%)” value [11] of the same compound?
A: 12%

Q: And the “Population Tubulin-Different-Phenotype (%)” value [11]?
A: 30%

Q: What about the “Total Cell Count” value [11] of the same compound?
A: 379

Q: And the “Population Apoptotic (%)” value [12]?
A: 59%

Q: And the “Population Healthy Nuclei (%)” value [12]?
A: 70%

Q: And the “Population Hoechst High Intensity Objects (%)” value [12]?
A: 8%

Q: What about the “Population Mitochondria Different-Phenotype (%)” value [12] of the same compound?
A: 43%

Q: What about the “Population Mitotic Cells (%)” value [12] of the same compound?
A: 40%

Q: And the “Population Normal (%)” value [12]?
A: 91%

Q: What about the “Population Pyknosed Nuclei (%)” value [12] of the same compound?
A: 6%

Q: And the “Population Tubulin-Different-Phenotype (%)” value [12]?
A: 23%

Q: What about the “Total Cell Count” value [12] of the same compound?
A: 429

Source: ChEMBL document CHEMBL5058577, “EUbOPEN Chemogenomics Library 2 (Multiplex)” (2022)
